ChEMBL document CHEMBL1148723, “Structure-based rational design of beta-hairpin peptides from discontinuous epitopes of cluster of differentiation 2 (CD2) protein to modulate cell adhesion interaction” (J Med Chem, 2007)
Active and inactive are the calls of the source. The rule behind the calls is not given here. Peptide text beside a SMILES is read from it.

Columns and labels:
Erythrocyte = assay: Inhibition of CD2-CD58 interaction assessed as inhibition of E-rosette formation between Jurkat cells and sheep RBCs at 200 uM; format: cell-based; parameters: Activity: scale not given: the % may be the effect or the level left
Method in brief: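 E-rosetting: test peptide added first to AET-treated sheep red blood cells (CD58-expressing), then an equal amount of Jurkat T cells (CD2-expressing). Cells with five or more bound SRBCs scored as rosettes. Read-out is % inhibition of rosette formation versus untreated cells, mean of three independent experiments; anti-CD58 antibody as positive control.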

Jurkat [1] = assay: Inhibition of CD2-CD58 interaction assessed as inhibition of adhesion between Jurkat cells and Caco-2 cells at 90 uM; format: cell-based; conditions: Homo sapiens
Method in brief: (§1)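 Lymphocyte–epithelial adhesion: peptide added to confluent Caco-2 monolayer (hCD58), then BCECF-labelled Jurkat cells (hCD2). 45 min at 37 °C, nonadherent cells washed off with PBS, bound Jurkat cells lysed with Triton X-100, lysate fluorescence read. Result expressed as % inhibition versus untreated, mean of three independent experiments.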

Jurkat (Homo sapiens) = assay: Inhibition of ICAM1-LFA1 mediated adhesion in Jurkat cells
Jurkat [2] = assay: Inhibition of CD2-CD58 interaction assessed as inhibition of adhesion between Jurkat cells and Caco-2 cells; format: cell-based; conditions: Homo sapiens, dose or concentration not given here; method in brief: as §1

## CC[C@H](C)[C@@H]1NC(=O)[C@H](CCCCN)NC(=O)[C@H](N)C(C)(C)SSC[C@H](C(=O)O)NC(=O)[C@H](CO)NC(=O)[C@H]([C@@H](C)CC)NC(=O)[C@H](Cc2ccc(O)cc2)NC(=O)[C@H](CC(=O)O)NC(=O)[C@H]([C@@H](C)O)NC(=O)[C@H]([C@@H](C)CC)NC(=O)[C@H](CC(=O)O)NC(=O)[C@H](CC(=O)O)NC1=O
Erythrocyte
  Activity: 45%
Jurkat [1]
  inhibition: 60%
Jurkat (Homo sapiens)
  Activity: inactive

## CC[C@H](C)[C@@H]1NC(=O)[C@H](CC(=O)O)NC(=O)[C@H](CC(=O)O)NC(=O)[C@H](N)C(C)(C)SSC[C@H](C(=O)O)NC(=O)[C@H](CC(=O)O)NC(=O)[C@H](Cc2ccc(O)cc2)NC(=O)[C@H]([C@@H](C)CC)NC(=O)[C@H](CO)NC(=O)[C@H](C(C)C)NC(=O)[C@H](CCCCN)NC(=O)[C@H](CCC(=O)O)NC(=O)[C@H](Cc2c[nH]c3ccccc23)NC(=O)[C@H](CCCCN)NC1=O
Erythrocyte
  inhibition: 40%
Jurkat [1]
  inhibition: 50%
Jurkat (Homo sapiens)
  Activity: inactive

## CC[C@H](C)[C@H](N)C(=O)N[C@@H](CC(=O)O)C(=O)N[C@@H](CC(=O)O)C(=O)N[C@H](C(=O)N[C@@H](CCCCN)C(=O)N[C@@H](Cc1c[nH]c2ccccc12)C(=O)N[C@@H](CCC(=O)O)C(=O)N[C@@H](CCCCN)C(=O)N[C@H](C(=O)N[C@@H](CO)C(=O)N[C@H](C(=O)N[C@@H](Cc1ccc(O)cc1)C(=O)N[C@@H](CC(=O)O)C(=O)N[C@H](C(=O)O)[C@@H](C)O)[C@@H](C)CC)C(C)C)[C@@H](C)CC (H-IDDIKWEKVSIYDT-OH)
Jurkat [2]
  inhibition: 30%

## CC[C@H](C)[C@@H]1NC(=O)[C@H](CC(=O)O)NC(=O)[C@H](CC(=O)O)NC(=O)[C@H]([C@@H](C)CC)NC(=O)[C@H](CCCCN)NC(=O)[C@H](N)C(C)(C)SSC[C@H](C(=O)O)NC(=O)[C@H](CO)NC(=O)[C@H]([C@@H](C)CC)NC(=O)[C@H](Cc2ccc(O)cc2)NC(=O)[C@H](CC(=O)O)NC(=O)[C@H]([C@@H](C)O)NC(=O)[C@H](CCCCN)NC(=O)[C@H](CC(=O)O)NC1=O
Erythrocyte
  inhibition: 25%

## CC[C@H](C)[C@H](NC(=O)[C@H](CCCCN)NC(=O)[C@@H](N)Cc1c[nH]c2ccccc12)C(=O)N[C@@H](CC(=O)O)C(=O)N[C@@H](CC(=O)O)C(=O)N[C@H](C(=O)N[C@H](C(=O)N[C@@H](CC(=O)O)C(=O)N[C@@H](Cc1ccc(O)cc1)C(=O)N[C@H](C(=O)N[C@@H](CO)C(=O)N[C@H](C(=O)O)C(C)C)[C@@H](C)CC)[C@@H](C)O)[C@@H](C)CC (H-WKIDDITDYISV-OH)
Erythrocyte
  inhibition: 35%

## CC[C@H](C)[C@H](NC(=O)[C@H](CC(=O)O)NC(=O)[C@H](CC(=O)O)NC(=O)[C@@H](NC(=O)[C@H](CCCCN)NC(=O)[C@@H](N)Cc1c[nH]c2ccccc12)[C@@H](C)CC)C(=O)N[C@@H](CC(=O)O)C(=O)N[C@@H](CCCCN)C(=O)N[C@H](C(=O)N[C@@H](CC(=O)O)C(=O)N[C@@H](Cc1ccc(O)cc1)C(=O)N[C@H](C(=O)N[C@@H](CO)C(=O)N[C@H](C(=O)O)C(C)C)[C@@H](C)CC)[C@@H](C)O (H-WKIDDIDKTDYISV-OH)
Erythrocyte
  inhibition: 15%

## CC[C@H](C)[C@@H]1NC(=O)[C@H](CC(=O)O)NC(=O)[C@H](CC(=O)O)NC(=O)[C@H](N)C(C)(C)SSC[C@@H](C(=O)O)NC(=O)[C@H](CC(=O)O)NC(=O)[C@H](Cc2ccc(O)cc2)NC(=O)[C@H]([C@@H](C)CC)NC(=O)[C@H](CO)NC(=O)[C@H](C(C)C)NC(=O)[C@H](Cc2c[nH]c3ccccc23)NC(=O)[C@H](CCCCN)NC1=O
Erythrocyte
  inhibition: 30%
